Paper PMC6874763 (Cell chemical biology, 2019)

Columns and labels:
eIF4A1 = eIF4A1 (Homo sapiens, UniProt P60842); experiment: Fluorescence polarization; type: binding; settings: for rank in screen for enhancing eIF4A1:poly r(AG)8 RNA binding: 10 µM rocaglate, >200 rocaglates of BU-CMD collection
NIH/3T3 cells = experiment: Sulforhodamine B; type: cell-based; settings: read-out: IC50 cytotoxicity against NIH/3T3 cells; 4 day compound exposure
[1] = system: 80S ribosome assembly on (AG)10-FF/HCV/Ren mRNA; experiment: Ribosome binding; type: biochemical, rabbit; settings: 500 nM compound, 100 nM eIF4A1, RRL, 600 µM cycloheximide
Method in brief: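 32P-labeled (AG)10-FF/HCV/Ren mRNA preincubated with 100 nM eIF4A1 and 500 nM compound for 10 min at RT. Then added to rabbit reticulocyte lysate with 600 µM cycloheximide and incubated 10 min at 30 °C. Lysate sedimented on 10–30% glycerol gradients (SW40, 39,000 rpm, 3.5 h, 4 °C). Fractions collected and radioactivity measured by scintillation counting.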

[2] = system: cap-dependent translation (FF); experiment: In vitro translation assay in Krebs-2 extracts; type: biochemical; settings: Krebs-2 extracts programmed with mRNA
Method in brief: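 Reporter mRNA added at 10 ng/µL final. Incubated with or without compound 60 min at 30 °C; firefly luciferase read. IC50 from 3–5 independent experiments (6 concentration points), nonlinear regression fit.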

liver polysomes = experiment: Liver polysome profiling after intraperitoneal delivery; type: in vivo, mice; settings: 3 h after intraperitoneal injection; 0.5 mg/kg CMLD012612, 0.2 mg/kg CR-1–31-B
HEK293 cells = experiment: [35S]-methionine labeling; type: cell-based; settings: 1 h compound exposure; compared with CR-1–31-B and CMLD012073
myr-Akt/Eµ-Myc lymphomas = experiment: Lymphoma chemosensitization study; type: in vivo, mice; settings: CMLD012612 0.2 mg/kg IP daily for 5 days + doxorubicin 10 mg/kg on day 2
eIF4A2 = eIF4A2 (Homo sapiens, UniProt Q14240); experiment: Fluorescence polarization; type: binding; settings: 10 µM CR-1–31-B, 10 nM FAM poly r(AG)8, 30 min RT
Chain of eIF4A2 (Q14240 whole entry, species assumed): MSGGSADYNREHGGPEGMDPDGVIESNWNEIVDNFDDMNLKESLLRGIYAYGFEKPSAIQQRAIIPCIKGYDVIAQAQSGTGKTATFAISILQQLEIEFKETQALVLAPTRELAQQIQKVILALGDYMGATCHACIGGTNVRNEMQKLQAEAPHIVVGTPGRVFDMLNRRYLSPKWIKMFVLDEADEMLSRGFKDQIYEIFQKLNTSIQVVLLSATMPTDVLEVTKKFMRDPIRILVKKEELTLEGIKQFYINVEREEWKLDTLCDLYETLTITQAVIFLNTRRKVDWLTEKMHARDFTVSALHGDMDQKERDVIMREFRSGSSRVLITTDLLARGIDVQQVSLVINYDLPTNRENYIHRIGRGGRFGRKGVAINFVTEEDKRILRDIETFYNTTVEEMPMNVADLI
Method in brief: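 His6-eIF4A2 expressed in E. coli BL21(DE3), purified by Ni-NTA then Q-Sepharose. Varied eIF4A2 concentrations mixed with 10 nM FAM-poly r(AG)8, plus DMSO vehicle or test compound. Equilibrated 30 min at RT, then polarization read. Change in FP expressed relative to DMSO control; n = 3 ± SEM.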

Chain of eIF4A1 (P60842 whole entry, species assumed): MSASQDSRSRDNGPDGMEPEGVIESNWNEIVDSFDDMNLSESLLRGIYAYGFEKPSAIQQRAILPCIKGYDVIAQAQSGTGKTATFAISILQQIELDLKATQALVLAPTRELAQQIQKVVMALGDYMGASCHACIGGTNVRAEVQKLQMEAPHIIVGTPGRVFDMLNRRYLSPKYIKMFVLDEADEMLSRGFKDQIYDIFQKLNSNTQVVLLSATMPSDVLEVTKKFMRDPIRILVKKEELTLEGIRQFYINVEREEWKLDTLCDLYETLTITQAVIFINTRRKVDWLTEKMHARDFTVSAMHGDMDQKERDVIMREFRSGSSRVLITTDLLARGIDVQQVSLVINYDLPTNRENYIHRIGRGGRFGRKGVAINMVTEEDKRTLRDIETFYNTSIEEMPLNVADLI

Compound | rank in screen for enhancing eIF4A1:poly r(AG)8 RNA binding (eIF4A1) | IC50 (NIH/3T3 cells) [nM] | assembly of the 80S ribosome on the mRNA [1] | suppression of liver polysomes (liver polysomes) | further results
COC(=O)[C@@H]1[C@@H](c2ccccc2)[C@]2(c3ccc(OC)cc3)Oc3cc(OC)cc(OC)c3[C@@]23N=C(C2CC2)N[C@@]13O [CMLD012072] | Among the most potent | – | – | – | –
COC(=O)[C@@H]1[C@@H](c2ccccc2)[C@]2(c3ccc(OC)cc3)Oc3cc(OC)cc(OC)c3[C@@]23N=C(C)N[C@@]13O [CMLD012073] | Among the most potent | 10 | inhibited assembly of the 80S ribosome | – | potency at inhibiting cap-dependent translation (FF) relative to CR-1–31-B [2]: ~ 3 fold
COc1ccc([C@@]23Oc4cc(OC)cc(OC)c4[C@@]24NC(C)=NC4=C(C=O)[C@H]3c2ccccc2)cc1 [CMLD012607] | – | 454 | – | – | –
COc1ccc([C@@]23Oc4cc(OC)cc(OC)c4[C@@]24N=C(C)N[C@@]4(O)[C@H](C(=O)N(C)OC)[C@H]3c2ccccc2)cc1 [CMLD012612] | – | ~2 | – | effectively suppressed liver polysomes | inhibition of cellular translation (35S-methionine incorporation) (HEK293 cells): surpasses those of our previous lead compounds; duration of complete tumor loss (tumor-free survival) (myr-Akt/Eµ-Myc lymphomas): 15 to 16 days; synergy with doxorubicin (myr-Akt/Eµ-Myc lymphomas): effectively synergized; cytotoxicity in eIF4A1^em1JP cells versus NIH/3T3 (eIF4A1^em1JP cells): significantly blunted; resistance of eIF4A^em1jp cells relative to parental NIH/3T3 cells (eIF4A1^em1JP cells; 4 day compound exposure): at least 10 fold
CONC(=O)[C@H]1[C@@H](O)[C@@]2(O)c3c(OC)cc(OC)cc3O[C@@]2(c2ccc(OC)cc2)[C@@H]1c1ccccc1 [CR-1–31-B] | ranked highly | ~8.5 | inhibited assembly of the 80S ribosome | effectively suppressed liver polysomes | binding activity of eIF4A2 to poly r(AG)8 (eIF4A2): enhanced; stimulation of eIF4A1 binding to poly rA(GAA)5 (eIF4A1; 500 nM eIF4A1, 30 min, change in FP vs vehicle): preferentially stimulated; binding activity of eIF4A1 to poly r(AG)8 (eIF4A1; 10 µM CR-1–31-B, 10 nM FAM poly r(AG)8, 30 min RT): enhanced
CONC(=O)[C@H]1[C@@H](O)[C@@]2(O)c3c(OC)cc(OC)cc3O[C@@]2(c2ccc(Br)cc2)[C@@H]1c1ccccc1 [SDS-1–0-21] | ranked highly | – | – | – | –
